# Activity calls are given as the source filed them. The calls are words filed in the database; no cut-off is given here.
# Columns and labels:
# [1] = target: Ryanodine receptor 2 (Mus musculus) (UniProt E9Q401); assay: Inhibition of RyR2 in Casq2 gene knockout mouse cardiomyocytes assessed as reduction in calcium sparks frequency at 25 uM incubated for 60 mins; format: cell-based; settings: Cardiomyocyte
# Procedure, shortened: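 Isolated ventricular cardiomyocytes were permeabilized with saponin, which opens the sarcolemma but leaves the SR membrane intact. Cells were incubated with 25 μM compound or DMSO vehicle for 60 min (extended from the 10 min screen). RyR2 activity was read as the frequency of Ca2+ sparks relative to vehicle. Statistics were one-way ANOVA with Tukey's post hoc test.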
# [2] = Kinetic solubility of the compound in Hanks Bile Salt Solution at 25 uM incubated for 2 hrs by nephelometry; format: ADME
# [3] = Kinetic solubility of the compound in phosphate buffer at pH 7.4 at 25 uM incubated for 2 hrs by nephelometry; format: physicochemical; settings: pH 7.4, 2 h
# [4] = target: Ryanodine receptor 2 (Mus musculus) (UniProt E9Q401); assay: Inhibition of RyR2 in Casq2 gene knockout mouse cardiomyocytes assessed as reduction in calcium sparks frequency at 25 uM incubated for 10 mins; format: cell-based; settings: Cardiomyocyte
# Procedure, shortened: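 Isolated ventricular cardiomyocytes permeabilized with saponin, which opens the sarcolemma but leaves the SR membrane intact. Cells incubated 10 min with 25 μM compound or DMSO vehicle. RyR2 activity read as spontaneous Ca2+ spark frequency and compared to vehicle; statistics by one-way ANOVA with Tukey's posthoc test.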
# Ryanodine receptor 2 = Ryanodine receptor 2 (Mus musculus, UniProt E9Q401); assay: Inhibition of RyR2 in Casq2 gene knockout mouse cardiomyocytes assessed as reduction in calcium sparks frequency incubated for 30 mins; format: cell-based, Cardiomyocyte
# Procedure, shortened: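 Saponin-permeabilized isolated ventricular cardiomyocytes (sarcolemma opened, SR membrane intact) incubated 30 min with compound across a concentration range for concentration-response curves. Read-out is frequency of spontaneous Ca2+ sparks, used as a measure of RyR2 activity. DMSO served as vehicle.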
# Sequence of Ryanodine receptor 2 (Mus musculus) (E9Q401 whole entry): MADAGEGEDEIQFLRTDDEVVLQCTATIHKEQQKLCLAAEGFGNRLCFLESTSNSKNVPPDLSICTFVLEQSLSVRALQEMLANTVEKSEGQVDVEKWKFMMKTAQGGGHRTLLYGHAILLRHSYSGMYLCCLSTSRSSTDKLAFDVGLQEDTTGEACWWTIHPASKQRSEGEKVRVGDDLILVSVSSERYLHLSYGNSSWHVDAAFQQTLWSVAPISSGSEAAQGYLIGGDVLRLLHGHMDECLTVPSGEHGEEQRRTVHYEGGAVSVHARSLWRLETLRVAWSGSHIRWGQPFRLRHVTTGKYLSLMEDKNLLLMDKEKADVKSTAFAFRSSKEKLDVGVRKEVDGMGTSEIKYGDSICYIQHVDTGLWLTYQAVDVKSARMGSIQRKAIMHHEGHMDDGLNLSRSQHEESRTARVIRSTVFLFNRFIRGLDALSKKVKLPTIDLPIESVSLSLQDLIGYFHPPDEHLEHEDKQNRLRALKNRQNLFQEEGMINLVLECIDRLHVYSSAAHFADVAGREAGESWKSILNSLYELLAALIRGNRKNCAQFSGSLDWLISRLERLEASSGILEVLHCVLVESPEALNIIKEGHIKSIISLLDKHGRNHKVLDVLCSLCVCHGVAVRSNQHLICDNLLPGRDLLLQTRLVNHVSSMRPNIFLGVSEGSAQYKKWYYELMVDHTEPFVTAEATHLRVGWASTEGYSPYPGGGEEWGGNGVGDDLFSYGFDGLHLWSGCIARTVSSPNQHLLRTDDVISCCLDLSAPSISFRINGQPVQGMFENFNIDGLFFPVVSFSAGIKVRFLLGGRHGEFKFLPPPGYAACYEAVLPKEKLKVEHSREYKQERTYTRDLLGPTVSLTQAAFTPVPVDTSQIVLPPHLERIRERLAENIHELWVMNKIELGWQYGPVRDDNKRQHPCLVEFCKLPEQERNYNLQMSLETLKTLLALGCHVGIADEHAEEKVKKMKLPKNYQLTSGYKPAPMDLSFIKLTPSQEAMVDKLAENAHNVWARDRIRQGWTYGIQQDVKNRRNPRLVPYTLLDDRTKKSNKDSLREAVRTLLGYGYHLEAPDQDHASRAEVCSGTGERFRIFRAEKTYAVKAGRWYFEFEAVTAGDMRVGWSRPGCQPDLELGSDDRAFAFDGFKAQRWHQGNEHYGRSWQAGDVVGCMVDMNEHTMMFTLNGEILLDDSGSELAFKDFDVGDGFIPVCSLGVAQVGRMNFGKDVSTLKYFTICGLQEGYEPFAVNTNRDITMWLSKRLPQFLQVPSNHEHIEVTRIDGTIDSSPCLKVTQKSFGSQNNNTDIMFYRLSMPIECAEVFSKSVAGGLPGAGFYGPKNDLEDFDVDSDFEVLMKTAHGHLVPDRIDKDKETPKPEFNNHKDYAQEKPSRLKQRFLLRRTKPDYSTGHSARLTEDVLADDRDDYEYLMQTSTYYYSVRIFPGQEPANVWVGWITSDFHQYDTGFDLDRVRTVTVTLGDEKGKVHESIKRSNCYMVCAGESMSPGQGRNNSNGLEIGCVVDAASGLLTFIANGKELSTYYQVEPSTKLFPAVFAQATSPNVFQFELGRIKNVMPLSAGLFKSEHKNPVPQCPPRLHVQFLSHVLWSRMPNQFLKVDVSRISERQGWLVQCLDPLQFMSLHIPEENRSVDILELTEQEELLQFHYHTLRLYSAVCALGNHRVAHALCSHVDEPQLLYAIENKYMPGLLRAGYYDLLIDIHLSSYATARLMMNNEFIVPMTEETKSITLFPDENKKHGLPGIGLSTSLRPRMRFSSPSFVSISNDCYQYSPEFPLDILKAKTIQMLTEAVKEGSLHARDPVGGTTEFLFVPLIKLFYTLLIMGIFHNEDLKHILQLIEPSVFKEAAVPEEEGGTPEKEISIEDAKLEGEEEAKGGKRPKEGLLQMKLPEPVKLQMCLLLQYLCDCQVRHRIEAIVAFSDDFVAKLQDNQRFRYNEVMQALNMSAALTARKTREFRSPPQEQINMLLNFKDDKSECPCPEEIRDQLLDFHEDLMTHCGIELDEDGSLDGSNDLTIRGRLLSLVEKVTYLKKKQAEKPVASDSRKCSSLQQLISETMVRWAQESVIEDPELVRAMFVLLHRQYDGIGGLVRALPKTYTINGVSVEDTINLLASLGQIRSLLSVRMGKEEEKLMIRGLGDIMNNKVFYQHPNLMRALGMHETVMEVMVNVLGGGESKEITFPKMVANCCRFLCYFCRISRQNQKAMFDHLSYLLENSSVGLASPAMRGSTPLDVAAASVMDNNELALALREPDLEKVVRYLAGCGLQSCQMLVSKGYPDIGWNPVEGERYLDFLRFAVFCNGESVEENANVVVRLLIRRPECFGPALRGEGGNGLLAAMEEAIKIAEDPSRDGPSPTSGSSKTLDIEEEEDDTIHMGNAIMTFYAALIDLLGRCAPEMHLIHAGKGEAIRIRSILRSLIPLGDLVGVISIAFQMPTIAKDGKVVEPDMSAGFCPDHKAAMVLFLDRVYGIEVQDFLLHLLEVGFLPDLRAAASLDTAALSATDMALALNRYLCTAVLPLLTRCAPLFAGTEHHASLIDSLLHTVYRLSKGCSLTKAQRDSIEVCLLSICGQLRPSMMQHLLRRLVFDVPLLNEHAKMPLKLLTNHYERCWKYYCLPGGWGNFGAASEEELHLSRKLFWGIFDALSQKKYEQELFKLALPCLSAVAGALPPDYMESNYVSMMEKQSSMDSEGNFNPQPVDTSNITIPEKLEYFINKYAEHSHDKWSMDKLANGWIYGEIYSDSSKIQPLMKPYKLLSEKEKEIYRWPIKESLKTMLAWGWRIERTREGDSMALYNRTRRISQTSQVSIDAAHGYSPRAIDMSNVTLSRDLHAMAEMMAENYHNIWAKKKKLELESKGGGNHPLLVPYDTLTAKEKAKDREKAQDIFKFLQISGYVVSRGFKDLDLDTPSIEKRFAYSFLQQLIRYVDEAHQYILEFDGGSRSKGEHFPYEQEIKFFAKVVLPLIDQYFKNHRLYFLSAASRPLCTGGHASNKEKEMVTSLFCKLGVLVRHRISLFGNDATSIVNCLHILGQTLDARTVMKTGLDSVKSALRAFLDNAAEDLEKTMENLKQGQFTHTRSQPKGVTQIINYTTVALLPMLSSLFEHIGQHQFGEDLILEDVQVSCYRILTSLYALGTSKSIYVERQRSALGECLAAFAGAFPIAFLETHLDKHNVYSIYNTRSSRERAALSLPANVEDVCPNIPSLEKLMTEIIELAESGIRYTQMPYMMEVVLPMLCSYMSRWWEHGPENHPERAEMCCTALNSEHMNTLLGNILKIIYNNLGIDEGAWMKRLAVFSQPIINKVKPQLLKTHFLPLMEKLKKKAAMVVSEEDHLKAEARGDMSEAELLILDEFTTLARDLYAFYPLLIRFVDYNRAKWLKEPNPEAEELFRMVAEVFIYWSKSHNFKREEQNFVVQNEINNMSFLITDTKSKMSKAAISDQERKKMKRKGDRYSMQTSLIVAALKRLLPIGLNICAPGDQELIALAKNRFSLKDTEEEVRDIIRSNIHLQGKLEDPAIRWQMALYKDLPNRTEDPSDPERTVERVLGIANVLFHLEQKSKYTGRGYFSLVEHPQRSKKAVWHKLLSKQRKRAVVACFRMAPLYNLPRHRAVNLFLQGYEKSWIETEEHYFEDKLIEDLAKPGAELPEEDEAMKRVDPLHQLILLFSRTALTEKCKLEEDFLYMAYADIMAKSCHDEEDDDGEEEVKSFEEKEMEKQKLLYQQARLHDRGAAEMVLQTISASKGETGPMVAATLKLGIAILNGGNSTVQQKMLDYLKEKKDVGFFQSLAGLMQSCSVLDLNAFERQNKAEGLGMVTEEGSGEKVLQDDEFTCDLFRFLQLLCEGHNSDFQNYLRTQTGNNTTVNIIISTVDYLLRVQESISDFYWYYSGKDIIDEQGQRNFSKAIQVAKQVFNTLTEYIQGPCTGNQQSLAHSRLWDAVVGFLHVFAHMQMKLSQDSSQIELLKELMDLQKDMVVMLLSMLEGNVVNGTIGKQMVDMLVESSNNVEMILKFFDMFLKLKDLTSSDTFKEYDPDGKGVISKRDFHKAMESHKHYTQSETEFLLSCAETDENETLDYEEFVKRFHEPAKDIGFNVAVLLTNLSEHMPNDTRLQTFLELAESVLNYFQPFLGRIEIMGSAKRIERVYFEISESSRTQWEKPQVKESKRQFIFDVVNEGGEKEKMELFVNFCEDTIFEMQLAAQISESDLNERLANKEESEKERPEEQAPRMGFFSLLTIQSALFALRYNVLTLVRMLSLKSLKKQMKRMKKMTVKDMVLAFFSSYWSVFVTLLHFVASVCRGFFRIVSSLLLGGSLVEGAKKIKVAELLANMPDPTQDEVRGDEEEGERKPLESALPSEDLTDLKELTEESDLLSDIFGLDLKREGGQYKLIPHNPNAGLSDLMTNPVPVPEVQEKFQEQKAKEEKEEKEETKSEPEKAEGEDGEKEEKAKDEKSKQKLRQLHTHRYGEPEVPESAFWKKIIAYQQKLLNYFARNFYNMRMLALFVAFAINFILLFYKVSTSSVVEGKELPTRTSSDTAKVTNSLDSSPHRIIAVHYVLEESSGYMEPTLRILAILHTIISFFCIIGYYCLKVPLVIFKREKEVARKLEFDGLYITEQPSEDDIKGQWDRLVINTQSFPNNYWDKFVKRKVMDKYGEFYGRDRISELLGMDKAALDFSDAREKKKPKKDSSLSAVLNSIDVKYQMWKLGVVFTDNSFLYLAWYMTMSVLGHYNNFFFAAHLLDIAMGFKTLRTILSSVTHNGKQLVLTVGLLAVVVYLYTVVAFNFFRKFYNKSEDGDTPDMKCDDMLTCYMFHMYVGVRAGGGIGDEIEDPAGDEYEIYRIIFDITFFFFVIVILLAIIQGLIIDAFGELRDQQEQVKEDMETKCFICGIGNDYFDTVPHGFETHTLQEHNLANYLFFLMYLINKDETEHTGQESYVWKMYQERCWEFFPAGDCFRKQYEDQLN
# Sequence of Ryanodine receptor 2 (E9Q401 whole entry): as above
SMILES,inhibition [1],Kinetic_solubility [2],Kinetic_solubility [3],inhibition [4],IC50 (Ryanodine receptor 2)
CCCCC[C@H](OC(=O)[C@@H](C)N(C)C(=O)[C@H](CCCCC)OC(=O)[C@@H](C)N(C)C(=O)OC(C)(C)C)C(=O)OCc1ccccc1,inactive,,,,
CCCCC[C@H]1OC(=O)[C@H](C)N(C)C1=O,,Soluble,Soluble,inactive,
CCCCC[C@@H]1OC(=O)[C@@H](C)N(C)C(=O)[C@H](CCCCC)OC(=O)[C@@H](C)N(C)C(=O)[C@H](CCCCC)OC(=O)[C@@H](C)N(C)C1=O,,Soluble,Soluble,Active,3.88 µM
CCCCC[C@@H]1OC(=O)[C@@H](C)N(C)C(=O)[C@H](CCCCC)OC(=O)[C@@H](C)N(C)C(=O)[C@H](CCCCC)OC(=O)[C@@H](C)N(C)C(=O)[C@H](CCCCC)OC(=O)[C@@H](C)N(C)C(=O)[C@H](CCCCC)OC(=O)[C@@H](C)N(C)C1=O,inactive,Soluble,Soluble,inactive,
CCCCC[C@@H]1OC(=O)[C@@H](C)N(C)C(=O)[C@H](CCCCC)OC(=O)[C@@H](C)N(C)C(=O)[C@H](CCCCC)OC(=O)[C@@H](C)N(C)C(=O)[C@H](CCCCC)OC(=O)[C@@H](C)N(C)C1=O,,Soluble,Soluble,Active,1.89 µM
CCCCC[C@@H]1OC(=O)[C@@H](C)N(C)C(=O)[C@H](CCCCC)OC(=O)[C@@H](C)N(C)C(=O)[C@H](CCCCC)OC(=O)[C@@H](C)N(C)C(=O)[C@H](CCCCC)OC(=O)[C@@H](C)N(C)C(=O)[C@H](CCCCC)OC(=O)[C@@H](C)N(C)C(=O)[C@H](CCCCC)OC(=O)[C@@H](C)N(C)C1=O,,Soluble,Soluble,inactive,
CCCCC[C@@H]1OC(=O)[C@@H](C)N(C)C(=O)[C@H](CCCCC)OC(=O)[C@@H](C)N(C)C1=O,inactive,Soluble,Soluble,inactive,

# — ChEMBL document CHEMBL5226356, “Ring Size as an Independent Variable in Cyclooligomeric Depsipeptide Antiarrhythmic Activity” (ACS Med Chem Lett, 2021)
